Data as given in ChEMBL document CHEMBL1156207, “Synthesis of mono-carbonyl analogues of curcumin and their effects on inhibition of cytokine release in LPS-stimulated RAW 264.7 macrophages” (Bioorg Med Chem, 2010).
The source made the active and inactive calls. The calls are words filed in the database; no cut-off is given here.

Assays:
RAW264.7 [1] = test: Antiinflammatory activity against LPS-stimulated mouse RAW264.7 cells assessed as inhibition of TNFalpha accumulation at 10 uM pretreated for 2 hrs before LPS challenge after 22 hrs by ELISA relative to control; type: functional
Method in brief: (§1)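 RAW 264.7 cells plated at 4.0 × 10⁵/plate at 37 °C, 5% CO₂, pretreated 2 h with compound or vehicle, then LPS added for 22 h. Secreted cytokine in media measured by ELISA and normalized to total protein of lysed cell pellets from parallel plates. Expressed as percent of LPS control; mean with SE from 3–5 independent experiments.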

RAW264.7 [2] = test: Antiinflammatory activity against LPS-stimulated mouse RAW264.7 cells assessed as inhibition of IL-6 accumulation at 10 uM pretreated for 2 hrs before LPS challenge after 22 hrs by ELISA relative to control; type: functional; method in brief: as §1
RAW264.7 [3] = test: Cytotoxicity against LPS-stimulated mouse RAW264.7 cells at 10 uM pretreated for 2 hrs before LPS challenge after 22 hrs; type: cell-based; details: raw264.7, 22 h
RAW264.7 [4] = test: Antiinflammatory activity against LPS-stimulated mouse RAW264.7 cells assessed as inhibition of TNFalpha accumulation pretreated for 2 hrs before LPS challenge after 22 hrs by ELISA relative to control; type: functional, cell-based
Method in brief: (§2)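 Macrophages plated overnight at 4.0 × 10⁶/plate at 37 °C, 5% CO₂, and pretreated 2 h with compound at 1, 2.5, 5.0 and 10 (concentration series), then stimulated with LPS for 22 h. Cytokine in culture media quantified by ELISA and normalized to total cellular protein, measured after lysis in Tris–NP40–SDS buffer and protein assay.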

RAW264.7 [5] = test: Antiinflammatory activity against LPS-stimulated mouse RAW264.7 cells assessed as inhibition of IL-6 accumulation pretreated for 2 hrs before LPS challenge after 22 hrs by ELISA relative to control; type: functional, cell-based; method in brief: as §2

| Compound | Activity (RAW264.7 [1]) | Activity (RAW264.7 [2]) | other results |
| --- | --- | --- | --- |
| COc1ccc(/C=C2\CCC/C(=C\c3ccc(OC)cc3OC)C2=O)c(OC)c1 | inactive | inactive |  |
| COc1ccc(/C=C/C(=O)/C=C/c2ccc(OC)cc2OC)c(OC)c1 | Active | 60% |  |
| O=C1/C(=C/c2c(F)cccc2F)CC/C1=C\c1c(F)cccc1F | inactive | inactive |  |
| O=C(/C=C/c1c(F)cccc1F)/C=C/c1c(F)cccc1F | Active | 60% | Activity (RAW264.7 [3]): Non-toxic; inhibition (RAW264.7 [4]): Dose-dependent effect; inhibition (RAW264.7 [5]): Dose-dependent effect |
| Cc1ccc(/C=C/C(=O)/C=C/c2ccc(C)cc2C)c(C)c1 | Active | 60% |  |
| O=C1/C(=C/c2ccc(Cl)cc2Cl)CCC/C1=C\c1ccc(Cl)cc1Cl | inactive | inactive |  |
| O=C1/C(=C/c2ccccc2C(=O)O)CC/C1=C\c1ccccc1C(=O)O | inactive | 60% |  |
| O=C(/C=C/c1cc(F)ccc1F)/C=C/c1cc(F)ccc1F | inactive | inactive |  |
| COc1ccc(/C=C2\CC/C(=C\c3ccc(OC)cc3OC)C2=O)c(OC)c1 | inactive | 60% |  |
| O=C1/C(=C/c2cccc(Cl)c2Cl)CCC/C1=C\c1cccc(Cl)c1Cl | inactive | inactive |  |
| O=C1/C(=C/c2ccc(Cl)cc2Cl)CC/C1=C\c1ccc(Cl)cc1Cl | inactive | inactive |  |
| O=C1/C(=C/c2cc(F)ccc2F)CCC/C1=C\c1cc(F)ccc1F | inactive | inactive |  |
| O=C1/C(=C\c2ccccc2C(=O)O)CCC/C1=C\c1ccccc1C(=O)O | inactive | inactive |  |
| COc1cc(OC)c(/C=C2\CCC/C(=C\c3c(OC)cc(OC)cc3OC)C2=O)c(OC)c1 | Active | 60% |  |
| COc1cc(OC)c(/C=C/C(=O)/C=C/c2c(OC)cc(OC)cc2OC)c(OC)c1 | Active | 60% |  |
| COc1cc(OC)c(/C=C2\CC/C(=C\c3c(OC)cc(OC)cc3OC)C2=O)c(OC)c1 | inactive | inactive |  |
| Cc1ccc(/C=C2\CCC/C(=C\c3ccc(C)cc3C)C2=O)c(C)c1 | inactive | inactive |  |
| CN(C)CCCOc1ccc(/C=C2\CCC/C(=C\c3ccc(OCCCN(C)C)cc3)C2=O)cc1 |  |  | inhibition at 10 µM (RAW264.7 [1]): 96.9%; inhibition at 10 µM (RAW264.7 [2]; Mus musculus, RAW264.7): 97.1%; Activity (RAW264.7 [3]): Non-toxic; inhibition (RAW264.7 [4]): Dose-dependent effect; inhibition (RAW264.7 [5]): Dose-dependent effect |
| O=C1/C(=C/c2c(F)cccc2F)CCC/C1=C\c1c(F)cccc1F | inactive | inactive |  |
| Cc1ccc(/C=C2\CC/C(=C\c3ccc(C)cc3C)C2=O)c(C)c1 | Active | inactive |  |
| O=C1/C(=C/c2cccc(Cl)c2Cl)CC/C1=C\c1cccc(Cl)c1Cl | inactive | inactive |  |
| O=C(/C=C/c1ccccc1C(=O)O)/C=C/c1ccccc1C(=O)O | inactive | inactive |  |
| O=C(/C=C/c1ccc(Cl)cc1Cl)/C=C/c1ccc(Cl)cc1Cl | inactive | inactive |  |
| O=C1/C(=C/c2cc(F)ccc2F)CC/C1=C\c1cc(F)ccc1F | inactive | inactive |  |
